Experimental data: ChEMBL document CHEMBL3627671, “Novel derivatives of nitro-substituted salicylic acids: Synthesis, antimicrobial activity and cytotoxicity” (Bioorg Med Chem, 2015)
≈ marks a conversion by molar mass, not a printed value.

Tests used:
Type in all cases: functional
[1] = system: Mycobacterium avium; assay: Antimycobacterial activity against Mycobacterium avium 330/80 after 14 days; details: 330/80, 336 h
[2] = system: Mycobacterium tuberculosis; assay: Antimycobacterial activity against Mycobacterium tuberculosis H37Rv 331/88 after 21 days; details: H37Rv 331/88, 504 h
[3] = system: Mycobacterium kansasii; assay: Antimycobacterial activity against Mycobacterium kansasii 235/80 after 21 days; details: 235/80, 504 h
How it was run: (§1)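 Šula's semisynthetic medium micromethod at 37 °C, read after 7, 14 and 21 days. The 1.0 McFarland suspension was diluted 10^-4. MIC determined. 6509/96 is a clinical isolate.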

[4] = system: Mycobacterium avium; assay: Antimycobacterial activity against Mycobacterium avium 330/80 after 21 days; details: 330/80, 504 h
[5] = system: Mycobacterium tuberculosis; assay: Antimycobacterial activity against Mycobacterium tuberculosis H37Rv 331/88 after 14 days; details: H37Rv 331/88, 336 h
[6] = system: Mycobacterium kansasii; assay: Antimycobacterial activity against Mycobacterium kansasii 6509/96 after 14 days; details: 6509/96, 336 h; how it was run: as §1
[7] = system: Mycobacterium kansasii; assay: Antimycobacterial activity against Mycobacterium kansasii 6509/96 after 7 days; details: 6509/96, 168 h; how it was run: as §1
[8] = system: Mycobacterium kansasii; assay: Antimycobacterial activity against Mycobacterium kansasii 235/80 after 7 days; details: 235/80, 168 h; how it was run: as §1
[9] = system: Mycobacterium kansasii; assay: Antimycobacterial activity against Mycobacterium kansasii 6509/96 after 21 days; details: 6509/96, 504 h; how it was run: as §1
[10] = system: Mycobacterium kansasii; assay: Antimycobacterial activity against Mycobacterium kansasii 235/80 after 14 days; details: 235/80, 336 h; how it was run: as §1

| SMILES | MIC [1] | MIC [2] | MIC [3] | MIC [4] | MIC [5] | MIC [6] | MIC [7] | MIC [8] | MIC [9] | MIC [10] |
| --- | --- | --- | --- | --- | --- | --- | --- | --- | --- | --- |
| O=C(Nc1cccc(Br)c1)c1cccc([N+](=O)[O-])c1O | 250 µM (≈ 84.3 µg/mL) | 62.5 µM (≈ 21.1 µg/mL) | 125 µM (≈ 42.1 µg/mL) | 250 µM (≈ 84.3 µg/mL) | 62.5 µM (≈ 21.1 µg/mL) | 125 µM (≈ 42.1 µg/mL) | 125 µM (≈ 42.1 µg/mL) | 62.5 µM (≈ 21.1 µg/mL) | 125 µM (≈ 42.1 µg/mL) | 125 µM (≈ 42.1 µg/mL) |
| O=C(Nc1cccc(Cl)c1)c1cccc([N+](=O)[O-])c1O | 500 µM (≈ 146 µg/mL) | 62.5 µM (≈ 18.3 µg/mL) | 250 µM (≈ 73.2 µg/mL) | 500 µM (≈ 146 µg/mL) | 62.5 µM (≈ 18.3 µg/mL) | 125 µM (≈ 36.6 µg/mL) | 125 µM (≈ 36.6 µg/mL) | 62.5 µM (≈ 18.3 µg/mL) | 125 µM (≈ 36.6 µg/mL) | 125 µM (≈ 36.6 µg/mL) |
| O=C(Nc1cccc(F)c1)c1cccc([N+](=O)[O-])c1O | 500 µM (≈ 138 µg/mL) | 62.5 µM (≈ 17.3 µg/mL) | 250 µM (≈ 69.1 µg/mL) | 500 µM (≈ 138 µg/mL) | 62.5 µM (≈ 17.3 µg/mL) | 250 µM (≈ 69.1 µg/mL) | 125 µM (≈ 34.5 µg/mL) | 62.5 µM (≈ 17.3 µg/mL) | 250 µM (≈ 69.1 µg/mL) | 125 µM (≈ 34.5 µg/mL) |
